Reference: ChEMBL document CHEMBL4190227, “Syntheses, toxicities and anti-inflammation of H2S-donors based on non-steroidal anti-inflammatory drugs” (Eur J Med Chem, 2017)

Legend:
[1] = Toxicity in AB zebrafish embryo assessed as percentage of embryos alive at 5 to 10 uM measured at 120 hrs post fertilization by dissecting light microscopic analysis relative to DMF; format: organism-based, Danio rerio; settings: read-out: Activity
How it was run: (§1)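 Wild-type AB zebrafish embryos, collected within 1 h of lights-on and washed in E3 medium, were exposed one embryo per well in 200 μL test solution, with plates sealed against evaporation. There were 100 embryos per group, split into three replicate groups. Mortality was recorded at 24–168 hpf. DMF vehicle (1:1000) served as control. Results are mean ± SD of three replicates.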

Danio rerio [2] = species on record: Danio rerio; test: Toxicity in AB zebrafish embryo assessed as embryonic spontaneous movement frequencies per minute at 1 to 20 uM measured at 24 hrs post fertilization by stereoscopic dissecting light microscopic analysis (reference value: 15 /min); format: organism-based; settings: in vivo
How it was run: (§2)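 AB embryos exposed from 4 to 24 hpf to compound (0.5–20 μM) or DMF vehicle (1:1000); ten embryos per group chosen randomly; spontaneous movement recorded under stereoscopic dissecting microscope, frequency per min counted at 24 hpf; three independent experiments, mean ± SD.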

Danio rerio [3] = species on record: Danio rerio; test: Toxicity in AB zebrafish embryo assessed as increase in embryo malformation measured at 96 hrs post fertilization by stereoscopic dissecting light microscopic analysis; format: organism-based; settings: in vivo
How it was run: (§3)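 AB embryos exposed from 4 hpf through 96 hpf to compound or DMF vehicle (1:1000); malformations scored at 96 hpf under stereoscopic dissecting microscope; 100 embryos per group in three replicates; three independent experiments, mean ± SD.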

Danio rerio [4] = species on record: Danio rerio; test: Toxicity in AB zebrafish embryo assessed as rate of embryo malformation at 20 uM measured at 96 hrs post fertilization by stereoscopic dissecting light microscopic analysis relative to DMF; format: organism-based; settings: in vivo; how it was run: as §3
Danio rerio [5] = test: Toxicity in AB zebrafish embryo assessed as pericardial edema at 0.5 uM measured at 96 hrs post fertilization by stereoscopic dissecting light microscopic analysis; format: organism-based; settings: in vivo; how it was run: as §3
Danio rerio [6] = species on record: Danio rerio; test: Toxicity in AB zebrafish embryo assessed as bent spine at 0.5 uM measured at 96 hrs post fertilization by stereoscopic dissecting light microscopic analysis; format: organism-based; settings: in vivo; how it was run: as §3
[7] = (§4) Cytotoxicity against mouse RAW264.7 cells assessed as cell viability at 10 to 100 uM treated for 24 hrs post LPS induction by MTT assay; format: cell-based; settings: RAW264.7 cells, read-out: Activity
How it was run: (§5)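 Macrophages in high-glucose DMEM + 10% heat-inactivated FBS, 2 mM glutamine, 37 °C, 5% CO2; exposed 24 h to 10, 50, 100 μM with or without LPS 1 μg/mL; MTT added 4 h, formazan dissolved in DMSO, A570, expressed as % of control; four independent experiments.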

Danio rerio [8] = species on record: Danio rerio; test: Toxicity in AB zebrafish embryo assessed as reduction in hatching rate of embryos measured at 48 hrs post fertilization by dissecting light microscopic analysis; format: organism-based; settings: in vivo
How it was run: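 AB embryos exposed from 4 to 72 hpf to compound (0.5–20 μM) or DMF vehicle (1:1000), one embryo per well; hatch rate scored at 48 hpf; n=100 per group in three replicates; three independent experiments, mean ± SD.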

[9] = Drug degradation in phosphate buffer assessed as H2S release by measuring test compound half life at 40 uM measured every 5 mins in presence of L-cysteine by UV-Vis spectrometry; format: physicochemical
How it was run: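 Sulfide release at 37.5 °C: donor (40 mM THF stock) added to pH 7.4 phosphate buffer with 1.0 mM L-cysteine; aliquots taken every 5 min into zinc acetate/N,N-dimethyl-1,4-phenylenediamine/FeCl3 in HCl, A670 read 15 min later; H2S quantified against Na2S standard curve (5–150 μM); release curve plotted vs time; four independent experiments.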

[10] = Toxicity in AB zebrafish embryo assessed as percentage of embryos alive at 10 uM measured at 120 hrs post fertilization by dissecting light microscopic analysis relative to DMF; format: organism-based, Danio rerio; settings: read-out: Activity; how it was run: as §1
[11] = Toxicity in AB zebrafish embryo assessed as percentage of embryos alive at 20 uM measured at 120 hrs post fertilization by dissecting light microscopic analysis relative to DMF; format: organism-based, Danio rerio; settings: read-out: Activity; how it was run: as §1
Danio rerio [12] = species on record: Danio rerio; test: Toxicity in AB zebrafish embryo assessed as reduction in embryonic spontaneous movement frequencies per minute up to 1 uM measured at 24 hrs post fertilization by stereoscopic dissecting light microscopic analysis; format: organism-based; settings: in vivo; how it was run: as §2
Danio rerio [13] = species on record: Danio rerio; test: Toxicity in AB zebrafish embryo assessed as embryonic spontaneous movement frequencies per minute at 5 uM measured at 24 hrs post fertilization by stereoscopic dissecting light microscopic analysis (reference value: 15.9 /min); format: organism-based; settings: in vivo; how it was run: as §2
Danio rerio [14] = species on record: Danio rerio; test: Toxicity in AB zebrafish embryo assessed as embryonic spontaneous movement frequencies per minute at 10 uM measured at 24 hrs post fertilization by stereoscopic dissecting light microscopic analysis (reference value: 15.9 /min); format: organism-based; settings: in vivo; how it was run: as §2
Danio rerio [15] = species on record: Danio rerio; test: Toxicity in AB zebrafish embryo assessed as embryonic spontaneous movement frequencies per minute at 20 uM measured at 24 hrs post fertilization by stereoscopic dissecting light microscopic analysis (reference value: 15.9 /min); format: organism-based; settings: in vivo; how it was run: as §2
Danio rerio [16] = species on record: Danio rerio; test: Toxicity in AB zebrafish embryo assessed as rate of embryo malformation at 0.5 to 20 uM measured at 96 hrs post fertilization by stereoscopic dissecting light microscopic analysis relative to DMF; format: organism-based; settings: in vivo; how it was run: as §3
RAW264.7 [17] = test: as §4; format: cell-based; settings: raw264.7, 24 h, 100 µM; how it was run: as §5
RAW264.7 [18] = test: Antiinflammatory activity in mouse RAW264.7 cells assessed as LPS-induced TNFalpha levels at 100 uM incubated for 24 hrs post LPS induction by ELISA relative to control; format: functional
How it was run: (§6)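 LPS (1 μg/mL) for 4 h, then compound at 10, 50, 100 μM for 24 h; cells lysed in RIPA, spun 12,000×g 10 min, protein normalised by BCA to 0.1 mg/mL; target (TNF-α, HO-1, IL-10 or COX-2) quantified by sandwich ELISA kit with mouse-specific polyclonal antibodies; four independent experiments.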

RAW264.7 [19] = test: Antiinflammatory activity in mouse RAW264.7 cells assessed as increase in LPS-induced IL10 levels at 100 uM incubated for 24 hrs post LPS induction by ELISA relative to control; format: functional; how it was run: as §6
RAW264.7 [20] = test: Antiinflammatory activity in mouse RAW264.7 cells assessed as increase in IL10 levels at 100 uM measured after 24 hrs in absence of LPS by ELISA relative to control; format: functional
How it was run: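 Macrophages exposed 24 h to 10, 50, 100 μM without LPS; lysates (RIPA, 12,000×g spin) normalised by BCA to 0.1 mg/mL protein; IL-10 measured by mouse-specific sandwich ELISA kit; four independent experiments, mean ± SD.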

SMILES | survival at 120 h, up to 10 µM [1] [%] | Activity (Danio rerio [2]) [min⁻¹] | Activity (Danio rerio [3]) | Activity (Danio rerio [4]) [%] | Activity (Danio rerio [5]) | Activity (Danio rerio [6]) | viability at 24 h, up to 100 µM [7] [%] | Activity (Danio rerio [8]) | half-life at 40 µM [9] [min] | survival at 120 h, 10 µM [10] [%] | survival at 120 h, 20 µM [11] [%] | Activity (Danio rerio [12]) | Activity (Danio rerio [13]) [min⁻¹] | Activity (Danio rerio [14]) [min⁻¹] | Activity (Danio rerio [15]) [min⁻¹] | Activity (Danio rerio [16]) [%] | Activity (RAW264.7 [17]) | Activity (RAW264.7 [18]) [%] | fold change (FC) (RAW264.7 [19]) | fold change (FC) (RAW264.7 [20])
CC(C)Cc1ccc(C(C)C(=O)Oc2ccc(C(N)=S)cc2)cc1 (stereo unspecified) | 60 | 11 | Dose-dependent effect | 5 | Toxic | Toxic | 70 to 110 | Dose-dependent effect | – | – | – | – | – | – | – | – | – | – | – | –
CC(=O)Nc1ccc(OC(=O)CCCCC2CCSS2)cc1 (stereo unspecified) | – | – | – | – | – | – | – | Dose-dependent effect | 14.1 | 51 | 41 | Non-Toxic | 14.1 | 13.5 | 12.2 | 3 | Non-Toxic | 50 | 3 | 3
